This note sets out measurements from ChEMBL document CHEMBL3132830, “Discovery of a Potent Anti-tumor Agent through Regioselective Mono-N-acylation of 7H-Pyrrolo[3,2-f]quinazoline-1,3-diamine” (Medchemcomm, 2013).

A word on the GI50: it is the concentration that inhibits growth by half.

The test system of one series is HEK-293T. Kind of series: Inhibition of CREB binding protein (unknown origin) expressed in HEK293T cells assessed as reduction in CREB-mediated gene transcription up to 10 uM by CREB reporter gene assay. It is filed as cell-based. Particulars: Homo sapiens. The essentials:
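CREB-mediated gene transcription measured with a CREB reporter assay in HEK 293T cells; compound tested at concentrations up to 10 μM.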

Series [1] deals with T1, Dihydrofolate reductase (Homo sapiens) (UniProt P00374).
T1 sequence (whole entry): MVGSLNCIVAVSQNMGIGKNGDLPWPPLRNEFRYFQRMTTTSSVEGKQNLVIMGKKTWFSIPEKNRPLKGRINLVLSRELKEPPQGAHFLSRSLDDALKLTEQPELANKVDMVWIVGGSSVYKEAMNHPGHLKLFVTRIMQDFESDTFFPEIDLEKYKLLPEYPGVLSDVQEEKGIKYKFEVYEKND
The series can be described thus: Inhibition of human DHFR up to 10 uM.

For series [2], the system named is HMEC. The series can be described thus: Toxicity against HMEC at 10 uM after 24 hrs by MTT assay. In kind it is cell-based. The note with it: human. An outline of the steps:
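HMEC given a 24 h drug treatment; toxicity assessed at concentrations up to 10 μM.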
(Tetrazolium dyes change colour on reduction, which living cells bring about.)

Series [3] has as its system HMEC. Kind of series: Toxicity against HMEC at 10 uM after 72 hrs by MTT assay. In kind it is cell-based. Particulars: human. An outline of the steps: (§1)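 Normal human mammary epithelial cells (HMEC) exposed to compound continuously for 72 h; toxicity read at concentrations from 0.1 μM up to 10 μM.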
The subject of series [4] is HMEC. Kind of series: Toxicity against HMEC up to 5 uM after 72 hrs by MTT assay. It is filed as cell-based. The note with it: human. The essentials:
as §1

The next series concerns MDA-MB-468. The series can be described thus: Growth inhibition of human MDA-MB-468 cells after 72 hrs by MTT assay. In kind it is functional. The note with it: MDA-MB-468, 72 h. The essentials:
(§2)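 MTT assay in triple-negative breast cancer cells; 72 h continuous compound exposure; top concentration tested 100 μM. GI50 is the concentration giving 50% growth inhibition over 72 h. Values are mean ± SD of at least two independent experiments, each run in duplicate.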

In the next series the test system is MDA-MB-231. The series can be described thus: Growth inhibition of human MDA-MB-231 cells after 72 hrs by MTT assay. It is filed as functional. Particulars: MDA-MB-231, 72 h. The essentials: as §2
Series [5] deals with HMEC. The series can be described thus: Toxicity against HMEC at 0.1 uM after 72hrs by MTT assay. The note with it: human. In kind it is cell-based. The essentials: as §1

Active and inactive are the calls of the source. The rule behind the calls is not given here. A value given as a limit tells only on which side of the number the result lay.

With `Nc1nc(NC(=O)c2ccc3ccccc3c2)nc2ccc3[nH]ccc3c12`, the inhibition result (in the series on HEK-293T; in series [1]) was “inactive” in each case. The Activity result in the series with HMEC [2] was “Non-toxic”; in the series with HMEC [3] it was “Toxic”; with HMEC [4], “Non-toxic”. Also, the concentration for 50% growth inhibition (GI50) with MDA-MB-468 turned out to be 0.44 µM; with MDA-MB-231, 1.6 µM.
Regarding `CC(C)C(=O)Nc1nc(N)nc2ccc3[nH]ccc3c12`, the GI50 in the series with MDA-MB-468 and in the series with MDA-MB-231 was more than 100 µM in each case.
With `CCCC(=O)Nc1nc(N)nc2ccc3[nH]ccc3c12`, the values for the 50% growth inhibitory concentration (GI50) with MDA-MB-468 and with MDA-MB-231 were 26.3 µM and 26.9 µM, respectively.
On the same counts, the results for `CC(C)C(=O)Nc1nc(N)c2c(ccc3[nH]ccc32)n1` are 29.8 µM and 39.7 µM.
For the compound `COc1cccc2c1C(=O)c1c(O)c3c(c(O)c1C2=O)C[C@@](O)(C(=O)CO)C[C@@H]3O[C@H]1C[C@H](N)[C@H](O)[C@H](C)O1` [DOXORUBICIN], in the series with HMEC [5], the Activity entry is reported as “Toxic”. Further, the figures for the GI50 in the series on MDA-MB-468 and in the series on MDA-MB-231 were 0.085 µM and 0.15 µM, respectively.
With `CC(C)(C)[Si](C)(C)OCCCCC(=O)Nc1nc(N)c2c(ccc3[nH]ccc32)n1`, the concentration for 50% growth inhibition (GI50) in the series on MDA-MB-468 came out at 2.24 µM; in the series with MDA-MB-231, 2.43 µM.
For the compound `Nc1nc(N)c2c(ccc3[nH]ccc32)n1`, the figures for the concentration for 50% growth inhibition (GI50) in the series on MDA-MB-468 and with MDA-MB-231 were 3.34 µM and 4.13 µM, respectively.
On the same counts, the results for `CC(=O)Nc1nc(NC(C)=O)c2c(ccc3[nH]ccc32)n1` are more than 100 µM and more than 100 µM.
On the same counts, the results for `CC(C)(C)[Si](C)(C)OCCCCC(=O)Nc1nc(N)nc2ccc3[nH]ccc3c12` are 11.1 µM and 15.6 µM.
On the same counts, the results for `CCC(=O)Nc1nc(N)nc2ccc3[nH]ccc3c12` are 20.3 µM and 18.7 µM.
Turning to `CCC(=O)Nc1nc(N)c2c(ccc3[nH]ccc32)n1`, the GI50 with MDA-MB-468 turned out to be 24.4 µM; with MDA-MB-231 it was 21.4 µM.
On the same counts, the results for `CC(=O)Nc1nc(N)c2c(ccc3[nH]ccc32)n1` are 53.5 µM and 27.2 µM.
Regarding `CCCC(=O)Nc1nc(N)c2c(ccc3[nH]ccc32)n1`, the results for the GI50 in the series with MDA-MB-468 and with MDA-MB-231 were 27.4 µM and 25.5 µM, respectively.
On the same counts, the results for `Nc1nc(NC(=O)c2ccc3ccccc3c2)c2c(ccc3[nH]ccc32)n1` are 8.91 µM and 8.46 µM.
On the same counts, the results for `CC(=O)Nc1nc(N)nc2ccc3[nH]ccc3c12` are 56.5 µM and 32.6 µM.
